Assay outcomes from PubChem.
FGF22 binding – shifts melting point of recombinant human FGF22; 340,000 compounds, 1.5% hits; recombinant FGF22 thermal shift, SYPRO orange fluorescence; percent of sucrose octasulfate shift, DMSO zero; Q9HCT0; AID 651658; activity (Tm shift, normalised), % at 9.99 µM;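 active = mean Tm shift, scaled 0 neutral to 100 positive control, at about 1.3% or above, every replicate too, limit read from the data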
SIRT5 block – inhibitors of human sirtuin-5 desuccinylase; Q9NXA8; Purified SirT5, succinyl-peptide AMC, trypsin-coupled fluorescence; inhibition, % at 15 µM; 330,000 compounds, 1.1% hits; AID 652115; in the data active = inhibition above about 15%
Target sequence (Q9NXA8 whole entry, looked up): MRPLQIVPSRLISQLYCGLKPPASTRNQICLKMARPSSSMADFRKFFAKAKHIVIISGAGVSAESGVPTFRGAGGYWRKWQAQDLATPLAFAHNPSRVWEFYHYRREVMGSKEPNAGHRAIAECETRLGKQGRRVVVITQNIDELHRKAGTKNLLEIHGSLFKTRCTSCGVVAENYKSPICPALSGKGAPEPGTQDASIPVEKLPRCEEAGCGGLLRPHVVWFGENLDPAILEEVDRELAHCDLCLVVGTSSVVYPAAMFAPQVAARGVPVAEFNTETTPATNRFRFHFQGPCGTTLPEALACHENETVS
E-sel inducer – induces E-selectin expression in human endothelial cells. activation, % at 7.58 µM. HUVEC E-selectin immunofluorescence imaging; normalized: neutral wells 0, TNF-alpha wells 100. 260,000 compounds, 0.37% hits;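 active = mean E-selectin-positive cell signal at least 10% of the positive control, reached in at least 60% of replicates, without over 20% cell loss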
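System: HUVEC, human umbilical vein endothelial cells; quantity: 3,000 cells/well; buffer or medium: EGM-2 medium, gelatin-coated wells; dosing: single-point compound dose; detection: immunofluorescence imaging; evaluation: % PE-positive cells; benchmarks: TNF-alpha, DMSO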
S100A4 MyoIIA – S100A4-myosin IIA interaction inhibition; P26447; inhibition, % at 10.7 µM; S100A4/TAMRA-MyoIIA peptide fluorescence polarization; 360,000 compounds, 0.14% hits;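 active = mean inhibition of at least 70% across replicates, with every replicate also reaching that level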
Target sequence (P26447 whole entry, looked up): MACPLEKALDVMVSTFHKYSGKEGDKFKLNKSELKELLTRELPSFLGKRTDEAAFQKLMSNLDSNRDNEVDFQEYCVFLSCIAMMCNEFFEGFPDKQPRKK
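Compound dosing: one dose per compound; test system: human S100A4 monomer with TAMRA-labelled myosin IIA peptide; probe or stimulus: TAMRA-labelled myosin IIA heavy-chain peptide probe, 5 nM; medium: HEPES buffer with Ca2+, pH 7.2; schedule: 5 min incubation before reading; benchmarks: neutral control DMSO, positive control TFP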
miR-122 sensor – inhibitors of miR-122 in Huh7 cells. activation (reporter increase), % at 12.5 µM. 340,000 compounds, 0.3% hits. Huh7 miR-122 Renilla luciferase sensor, 48 h; neutral wells = 0, positive control = 100;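 active = mean replicate activation score at least 90 and every replicate individually at or above 90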;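 also: higher luciferase means less miR-122 activity so hits act as miR-122 inhibitors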
The depositor's hits bear a star; . = no result given; [ ] = another dose, or the depositor's remark. Only some compounds are listed: those with a hit (about 2.5% of all), similar ones and a draw of the others.

SMILES | FGF22 binding | SIRT5 block | E-sel inducer | S100A4 MyoIIA | miR-122 sensor
CS(=O)(=O)N(CCC#N)Cc1ccco1 | 0.4 | 16.1* | -0.6 | -5.4 | 2.9
O=C(O)c1ccc(/C=N/NC(=O)c2ccc(NS(=O)(=O)c3cccs3)cc2)cc1 | 0.2 | 10.4 | 0.0 | 4.5 | 1.0
NC(=O)Nc1ccc(C(=O)OCC(=O)c2c[nH]c3ccccc23)cc1 | 44.0* | -1.2 | 0.2 | 0.2 | 0.4
COc1ccc2cc(S(=O)(=O)N3CCOCC3)ccc2c1 | . | . | . | . | 11.0
O=C(C[C@@H]1C[C@H]2c3cc(NC(=O)c4cccnc4)ccc3O[C@H]2[C@@H](CO)O1)NC1CCCC1 | . | -1.9 | 0.0 | -6.9 | .
O=C(N/C(=C/c1cccs1)C(=O)N1CCCC1)c1ccccc1 | 0.2 | -1.6 | . | 0.1 | -3.6
O=C(CN1CCOCC1)NCC[C@@H]1CC[C@@H](NC(=O)Nc2ccc(F)cc2)[C@H](CO)O1 | -0.5 | 15.7* | -1.7 | 5.4 | .
O=C(NCc1cccc(F)c1)[C@@H]1[C@@H](CO)[C@@H]2Cn3c(cccc3=O)[C@H]1N2 | -0.1 | -0.5 | 0.0 | 0.2 | -0.9[16.7 µM]
OCCNCCCCSc1ccc(Cl)cc1 | 0.1 | -8.5 | . | -0.9 | .
C[C@@H]1CN([C@@H](C)CO)S(=O)(=O)c2ccc(C#CC(C)(C)O)cc2O[C@H]1CN(C)Cc1ccc(-c2ccccc2)cc1 | -0.9 | -1.5 | -0.1 | -0.5 | -15.5[16.7 µM]
C[C@@H]1CN([C@H](C)CO)C(=O)c2cc(NS(=O)(=O)c3cccs3)ccc2O[C@@H](C)CCCCO[C@@H]1CN(C)Cc1ccc(C(F)(F)F)cc1 | -0.1 | 19.2* | -0.3 | -31.0 | 9.6[16.7 µM]
Cc1noc(C)c1S(=O)(=O)Nc1ccc2c(c1)C(=O)N([C@H](C)CO)C[C@@H](C)[C@H](CN(C)Cc1ccc(C(=O)O)cc1)OCCCC[C@@H](C)O2 | 0.7 | -3.4 | 0.7 | 14.5 | -6.2[16.7 µM]
C[C@H]1CN([C@@H](C)CO)C(=O)c2cc(NC(=O)CCN3CCOCC3)ccc2O[C@@H]1CN(C)C(=O)NC1CCCCC1 | 0.1 | -1.4 | 9.5 | -3.2 | -2.2[16.7 µM]
CC(C)c1ccc(S(=O)(=O)Nc2ccc(-n3cnnn3)cc2)cc1 | 0.1 | 2.7 | -0.2 | -0.7 | 103.2*
COCC(=O)N1[C@@H](CO)[C@@H](c2ccccc2)C12CN(C(=O)Cc1ccccn1)C2 | . | -1.3 | 0.3 | 6.6 | .
C/C=C/c1ccc2c(c1)O[C@H](CN(C)C(=O)NC1CCCC1)[C@@H](C)CN([C@@H](C)CO)S2(=O)=O | 0.0 | -1.5 | 0.2 | 0.4 | 10.1[16.7 µM]
N#Cc1ccc(-c2ccc3c(c2)[C@@H]2[C@@H](CCN2S(=O)(=O)c2cccc(F)c2)[C@@H](CO)N3)cc1 | 0.6 | -0.4 | -1.1 | 0.4 | -2.5[16.7 µM]
C[C@H](O)C#Cc1ccc2c(c1)O[C@H](CN(C)Cc1ccc(-c3ccccc3)cc1)[C@H](C)CN([C@@H](C)CO)S2(=O)=O | -0.6 | 27.2* | -0.2 | -2.8 | -16.6[16.7 µM]
O=C(Nc1ccc(NC(=O)C2CC2)nc1)c1cccs1 | . | . | . | . | -7.5
COc1ccc(C2C(C(=O)c3ccccc3)N3c4ccccc4C=CC3C2[N+](=O)[O-])cc1 (centres undefined) | 0.1 | -1.3 | 119.6* | -7.6 | .
C=CCC[C@H](Cc1ccc(F)cc1)C(=O)OC[C@@H](NC(=O)[C@@H](CC=C)CC(=O)N[C@@H](CO)Cc1ccccc1)C(C)(C)C | 6.2* | 1.2 | 0.0 | 3.2 | 7.0
Cc1cccc(C(=O)OCC(=O)NC(=O)c2ccccc2)c1O | 0.1 | 16.3* | 1.1 | 2.7 | .
COc1cc(CN2CCN(c3ccccc3F)CC2)c([N+](=O)[O-])cc1OC | 43.8* | -1.1 | . | 1.7 | 1.1
CCc1cc2c(=O)c(-c3cnn(-c4ccccc4)c3)c(C)oc2cc1OCC(=O)Nc1ccc(F)c(F)c1 | 0.1 | 0.7 | . | 6.5 | .
CN(C(=O)C1CCN(S(=O)(=O)c2ccccc2[N+](=O)[O-])CC1)C1CCCCC1 | 43.8* | . | 0.1 | -0.1 | -4.1
CCC(=O)N(C)C[C@@H]1Oc2cc(-c3ccc(OC)cc3)ccc2S(=O)(=O)N([C@H](C)CO)C[C@H]1C | -0.1 | 3.8 | -0.5 | 3.5 | -9.9[16.7 µM]
CC(C)CCC(CC(C)O)C(=O)NNC(=S)Nc1ccccc1 (centres undefined) | -0.2 | -4.1 | 7.8 | 0.6 | 152.5*
O=C(Nc1ccc(F)cc1)N1CCCCN2[C@@H](CO)[C@H](c3ccc(C#Cc4ccccn4)cc3)[C@@H]2C1 | -0.4 | -0.4 | -0.2 | -10.3 | 3.8[16.7 µM]
